Laboratory results reported in ChEMBL document CHEMBL2417469, “Synthesis of novel analogs of 2-pyrazoline obtained from [(7-chloroquinolin-4-yl)amino]chalcones and hydrazine as potential antitumor and antimalarial agents” (Eur J Med Chem, 2013).

Tests used:
Format in all cases: functional
ACHN = test: Cytotoxicity against human ACHN cells after 48 hrs by SRB assay
Outline: (§1)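 NCI 60-cell-line screen. Cells preincubated 24 h at 37 °C, 5% CO2; time-zero plates TCA-fixed. Compounds dissolved in DMSO and tested at five concentrations (100, 10, 1.0, 0.1, 0.01 µM) for 48 h continuous exposure. Adherent cells fixed with cold TCA (10% final), then SRB stained; absorbance at 515 nm. GI50, TGI and LC50 calculated from growth relative to time-zero and untreated controls.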

SK-OV-3 = test: Cytotoxicity against human SKOV3 cells after 48 hrs by SRB assay; conditions: SK-OV-3, 48 h; outline: as §1
NCI-H460 = test: Cytotoxicity against human NCI-H460 cells after 48 hrs by SRB assay; conditions: NCI-H460, 48 h; outline: as §1
T47D = test: Cytotoxicity against human T47D cells after 48 hrs by SRB assay
Outline: (§2)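 NCI 60-cell screen. Cells grew 24 h (37 °C, 5% CO2) before compound was added. Compounds were in DMSO and diluted in medium with gentamicin, then tested at five levels (100, 10, 1.0, 0.1, 0.01 µM) with 48 h continuous exposure. Adherent cells were fixed with TCA (10% final) and stained with 0.4% SRB, absorbance read at 515 nm. A time-zero plate was included. LC50 is the concentration giving 50% loss of protein relative to time zero.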

SK-MEL-2 = test: Cytotoxicity against human SK-MEL-2 cells after 48 hrs by SRB assay; conditions: SK-MEL-2, 48 h; outline: as §1
BT-549 = test: Cytotoxicity against human BT549 cells after 48 hrs by SRB assay; conditions: BT-549, 48 h; outline: as §1
NCI/ADR-RES = test: Cytotoxicity against human NCI/ADR-RES cells after 48 hrs by SRB assay; outline: as §1
A549 = test: Cytotoxicity against human A549/ATCC cells after 48 hrs by SRB assay; conditions: A549, 48 h; outline: as §1
SK-MEL-5 = test: Cytotoxicity against human SK-MEL-5 cells after 48 hrs by SRB assay; conditions: SK-MEL-5, 48 h; outline: as §1
LOX IMVI = test: Cytotoxicity against human LOXIMVI cells after 48 hrs by SRB assay; outline: as §1
HOP-92 = test: Cytotoxicity against human HOP92 cells after 48 hrs by SRB assay; conditions: HOP-92, 48 h; outline: as §1
SR = test: Cytotoxicity against human SR cells after 48 hrs by SRB assay; outline: as §2
Hs-578T = test: Cytotoxicity against human Hs578T cells after 48 hrs by SRB assay; outline: as §1
NCI-H23 = test: Cytotoxicity against human NCI-H23 cells after 48 hrs by SRB assay; conditions: NCI-H23, 48 h; outline: as §1
OVCAR-3 = test: Cytotoxicity against human OVCAR3 cells after 48 hrs by SRB assay; conditions: OVCAR-3, 48 h; outline: as §1
Malme-3M = test: Cytotoxicity against human MALME-3M cells after 48 hrs by SRB assay; outline: as §1
NCI-H522 = test: Cytotoxicity against human NCI-H522 cells after 48 hrs by SRB assay; conditions: NCI-H522, 48 h; outline: as §1
HT-29 = test: Cytotoxicity against human HT-29 cells after 48 hrs by SRB assay; conditions: HT-29, 48 h; outline: as §1
KM12 = test: Cytotoxicity against human KM12 cells after 48 hrs by SRB assay; conditions: KM12, 48 h; outline: as §1
MCF7 = test: Cytotoxicity against human MCF7 cells after 48 hrs by SRB assay; conditions: MCF7, 48 h; outline: as §1
M14 = test: Cytotoxicity against human M14 cells after 48 hrs by SRB assay; conditions: M14, 48 h; outline: as §1
MDA-MB-435 = test: Cytotoxicity against human MDA-MB-435 cells after 48 hrs by SRB assay; conditions: MDA-MB-435, 48 h; outline: as §1
CAKI-1 = test: Cytotoxicity against human Caki1 cells after 48 hrs by SRB assay; conditions: CAKI-1, 48 h; outline: as §1
OVCAR-8 = test: Cytotoxicity against human OVCAR8 cells after 48 hrs by SRB assay; conditions: OVCAR-8, 48 h; outline: as §1
MDA-MB-468 = test: Cytotoxicity against human MDA-MB-468 cells after 48 hrs by SRB assay; conditions: MDA-MB-468, 48 h; outline: as §1
COLO 205 = test: Cytotoxicity against human COLO205 cells after 48 hrs by SRB assay; conditions: COLO 205, 48 h; outline: as §1
SN12C = test: Cytotoxicity against human SN12C cells after 48 hrs by SRB assay; outline: as §1
786-0 = test: Cytotoxicity against human 786-0 cells after 48 hrs by SRB assay; conditions: 786-0, 48 h; outline: as §1
HCT-15 = test: Cytotoxicity against human HCT15 cells after 48 hrs by SRB assay; conditions: HCT-15, 48 h; outline: as §1
PC-3 = test: Cytotoxicity against human PC3 cells after 48 hrs by SRB assay; conditions: PC-3, 48 h; outline: as §1
HOP-62 = test: Cytotoxicity against human HOP62 cells after 48 hrs by SRB assay; conditions: HOP-62, 48 h; outline: as §1
UACC-62 = test: Cytotoxicity against human UACC62 cells after 48 hrs by SRB assay; conditions: UACC-62, 48 h; outline: as §2
HL-60(TB) = test: Cytotoxicity against human HL-60(TB) cells after 48 hrs by SRB assay; conditions: HL-60, 48 h; outline: as §1
SK-MEL-28 = test: Cytotoxicity against human SK-MEL-28 cells after 48 hrs by SRB assay; conditions: SK-MEL-28, 48 h; outline: as §1
HCT-116 = test: Cytotoxicity against human HCT116 cells after 48 hrs by SRB assay; conditions: HCT-116, 48 h; outline: as §1
[1] = read-out: LC50 (the source's name)

Compound `CC(=O)N1N=C(c2ccc(Nc3ccnc4cc(Cl)ccc34)cc2)CC1c1ccc(Cl)cc1` (centres undefined) has a GI50 (ACHN) of 3.96 µM, a CC50 (ACHN; [1]) greater than 100 µM and a GI50 (SK-OV-3) greater than 100 µM. It also gave an LC50 (concentration killing 50% of cells) (SK-OV-3) greater than 100 µM, a GI50 (NCI-H460) greater than 100 µM and an LC50 (NCI-H460) greater than 100 µM. The GI50 (T47D) was 1.57 µM, the LC50 (concentration giving 50% cell kill relative to time zero) (T47D) was greater than 100 µM and the GI50 (SK-MEL-2) was greater than 100 µM. For the same compound, the LC50 (SK-MEL-2) was greater than 100 µM, the GI50 (BT-549) was 5.4 µM and the LC50 (50% net cell kill vs time zero) (BT-549) was greater than 100 µM. It also gave a GI50 (NCI/ADR-RES) of 3.04 µM, a CC50 (NCI/ADR-RES; [1]) greater than 100 µM and a GI50 (A549) of 8.81 µM. For the same compound, the CC50 (A549; [1]) was greater than 100 µM, the GI50 (SK-MEL-5) was 2.2 µM and the LC50 (concentration killing 50% of cells present at time zero) (SK-MEL-5) was greater than 100 µM. For the same compound, the GI50 (LOX IMVI) was 3.15 µM, the LC50 (LOX IMVI) was greater than 100 µM and the GI50 (HOP-92) was greater than 100 µM. The LC50 (concentration killing 50% of cells) (HOP-92) was greater than 100 µM, the GI50 (SR) was 0.61 µM and the LC50 (SR) was greater than 100 µM. It also gave a GI50 (Hs-578T) greater than 100 µM, an LC50 (50% net cell kill) (Hs-578T) greater than 100 µM and a GI50 (NCI-H23) greater than 100 µM. The CC50 (NCI-H23; [1]) was greater than 100 µM, the GI50 (OVCAR-3) was 7.19 µM and the LC50 (OVCAR-3) was greater than 100 µM. It also gave an LC50 (Malme-3M) greater than 100 µM, a GI50 (NCI-H522) of 5.05 µM and a CC50 (NCI-H522; [1]) greater than 100 µM. The GI50 (HT-29) was 5.4 µM, the LC50 (HT-29) was greater than 100 µM and the GI50 (KM12) was 6.59 µM. For the same compound, the LC50 (concentration killing 50% of cells) (KM12) was greater than 100 µM, the GI50 (MCF7) was 4.04 µM and the CC50 (MCF7; [1]) was greater than 100 µM. For the same compound, the GI50 (M14) was 5.24 µM, the CC50 (M14; [1]) was greater than 100 µM and the GI50 (MDA-MB-435) was 0.57 µM. It also gave an LC50 (MDA-MB-435) greater than 100 µM, a GI50 (CAKI-1) greater than 100 µM and an LC50 (CAKI-1) greater than 100 µM. The GI50 (OVCAR-8) was greater than 100 µM, the LC50 (50% net cell kill) (OVCAR-8) was greater than 100 µM and the GI50 (MDA-MB-468) was 2.41 µM. For the same compound, the LC50 (MDA-MB-468) was greater than 100 µM, the GI50 (COLO 205) was 5.93 µM and the LC50 (COLO 205) was greater than 100 µM. It also gave a GI50 (SN12C) of 30.7 µM, an LC50 (50% net cell kill relative to time zero) (SN12C) greater than 100 µM and a GI50 (786-0) greater than 100 µM. The LC50 (786-0) was greater than 100 µM, the GI50 (HCT-15) was 3.33 µM and the LC50 (concentration killing 50% of cells relative to time zero) (HCT-15) was greater than 100 µM. For the same compound, the GI50 (PC-3) was 3.02 µM, the LC50 (PC-3) was greater than 100 µM and the GI50 (HOP-62) was greater than 100 µM. It also gave an LC50 (50% lethal concentration) (HOP-62) greater than 100 µM, a GI50 (UACC-62) of 2.95 µM and a CC50 (UACC-62; [1]) greater than 100 µM. The GI50 (HL-60(TB)) was 3.56 µM, the CC50 (HL-60(TB); [1]) was greater than 100 µM and the GI50 (SK-MEL-28) was 4.88 µM. It also gave a CC50 (SK-MEL-28; [1]) greater than 100 µM, a GI50 (HCT-116) of 38.8 µM and an LC50 (HCT-116) greater than 100 µM.
